# Most compounds without a hit are left out; they make up all but 1.7% or so of the library.
# IDE cell activ: human IDE activators in live cells, primary screen, fluorescence polarization, HEK cells, FAbeta-B substrate; 340,000 compounds, 0.073% hits; FAbeta-B cleavage; 0% vehicle, 100% cell-free pure enzyme wells; activation, % at 5.96 µM; Insulin-degrading enzyme (Homo sapiens), P14735;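 active = activation above the mean of all tested compounds plus 3 SD, set per screening campaign, cut at about 17% in these data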
# Target sequence (P14735 whole entry, looked up): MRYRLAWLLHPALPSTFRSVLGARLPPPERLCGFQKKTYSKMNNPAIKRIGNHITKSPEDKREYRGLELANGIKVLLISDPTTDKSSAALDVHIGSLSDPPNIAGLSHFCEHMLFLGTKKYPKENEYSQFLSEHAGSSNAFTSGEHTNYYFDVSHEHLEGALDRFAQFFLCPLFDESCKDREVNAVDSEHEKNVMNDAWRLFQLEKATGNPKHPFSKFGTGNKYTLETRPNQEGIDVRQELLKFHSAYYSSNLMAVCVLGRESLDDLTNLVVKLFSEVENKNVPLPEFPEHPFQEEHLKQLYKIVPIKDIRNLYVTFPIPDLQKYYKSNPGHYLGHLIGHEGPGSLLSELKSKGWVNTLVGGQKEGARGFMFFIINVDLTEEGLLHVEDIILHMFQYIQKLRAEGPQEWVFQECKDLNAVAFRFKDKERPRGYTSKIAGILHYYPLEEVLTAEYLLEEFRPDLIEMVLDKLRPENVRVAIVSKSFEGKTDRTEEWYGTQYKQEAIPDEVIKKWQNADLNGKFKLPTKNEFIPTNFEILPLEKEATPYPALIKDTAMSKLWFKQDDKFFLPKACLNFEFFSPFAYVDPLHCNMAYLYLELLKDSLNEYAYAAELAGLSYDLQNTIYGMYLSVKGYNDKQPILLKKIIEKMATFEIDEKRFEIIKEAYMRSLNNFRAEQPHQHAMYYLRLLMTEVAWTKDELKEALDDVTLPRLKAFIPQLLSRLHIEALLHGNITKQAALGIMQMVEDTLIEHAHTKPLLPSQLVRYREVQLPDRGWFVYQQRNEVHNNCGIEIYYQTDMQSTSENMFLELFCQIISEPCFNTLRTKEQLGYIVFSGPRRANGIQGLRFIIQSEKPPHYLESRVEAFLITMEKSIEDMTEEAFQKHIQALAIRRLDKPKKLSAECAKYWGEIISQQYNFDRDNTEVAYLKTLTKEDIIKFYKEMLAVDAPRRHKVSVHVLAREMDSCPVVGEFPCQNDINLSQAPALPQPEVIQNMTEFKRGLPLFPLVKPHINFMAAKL
# CSN deneddyl inh: inhibitors of CSN-mediated cullin deneddylation, primary screen, biochemical, fluorescence polarization, uHTS; COP9 signalosome complex subunit 5 (Homo sapiens), Q92905; Purified CSN, SCF-Nedd8-OG deneddylation; inhibition, % at 12.5 µM; 360,000 compounds, 0.38% hits; AID 651999, 2013;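 active = pattern-corrected inhibition above about 35%, with an unprinted fluorescence ratio check between 0.5 and 1.5, limit read from the data, passing the limit was not always enough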;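 note: 0% = enzyme with substrate and 100% = substrate without enzyme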
#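 Assay system: HEK293T-derived human Csn5 enzyme; quantity: 0.24 nM enzyme; medium: Tris/NaCl/DTT buffer, pH 7.5; also added: substrate SCFSkp2-Nedd8OG, 10 nM; doses: 12.5 µM compound; schedule: 90 min reaction at room temperature; signal: FP; read-out: % inhibition of substrate cleavage by Csn5; benchmarks: substrate-only high control, full reaction low control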
# Rpn11 inh: Rpn11 (PSMD14) deubiquitinase inhibitors, primary screen, biochemical, fluorescence polarization, uHTS; human 26S proteasome, Ub4-pepOG fluorescence polarization; 20S core pre-blocked with epoxomicin; inhibition, % at 20 µM; 360,000 compounds, 0.59% hits;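 active = inhibition at 20 µM, scaled to each plate's controls, above about 33%, limit read from the data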
# IDE cell inh: human IDE inhibitors in live cells, primary screen, fluorescence polarization, HEK cells, FAbetaB substrate; 320,000 compounds, 0.41% hits; Insulin-degrading enzyme (Homo sapiens), P14735; FAbetaB cleavage; inhibition, % at 5.59 µM;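 active = percent inhibition above the average of all tested compounds plus 3 SD, set per screening campaign, cut at about 16% in these data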;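 note: IDE supplied by intact live HEK cells; FP after avidin binding of uncleaved biotin substrate so inhibition keeps polarization high; 0% = DMSO wells and 100% = 60 µM reference IDE inhibitor Ii1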
# HNF4A DNA FP: change in binding of human HNF4A to DNA, primary screen, biochemical, fluorescence polarization, FITC-DNA; Hepatocyte nuclear factor 4-alpha (Homo sapiens), P41235; 1 h; activity change, % at 10 µM; 360,000 compounds, 0.3% hits; AID 1224865, 2016; in the data active = activity change above about 30%, passing the limit was not always enough
# TPT1 inhibitor: Candida albicans TPT1 enzyme inhibitors, primary screen, biochemical, fluorescence polarization. 300,000 compounds, 0.81% hits. recombinant caTPT1, FP RNA substrate dephosphorylation. tRNA 2'-phosphotransferase TPT1 (Candida albicans SC5314). inhibition, % at 5 µM;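 active = inhibition above the mean of all tested compounds plus 3 SD, set per screening campaign, cut at about 24% in these data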;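 note: plate controls were DMSO alone for no effect and ferristatin control at 100 nM for full effect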
# * hit, by the source's call; x = no result given.
SMILES,IDE cell activ,CSN deneddyl inh,Rpn11 inh,IDE cell inh,HNF4A DNA FP,TPT1 inhibitor
COc1ccc(C(C(=O)NC2CCCC2)n2c(CSCCOc3ccccc3)nc3ccccc32)cc1 (stereo not given),x,2,x,x,-2,x
Cc1cccc(C)c1NC(=O)C(c1ccccc1F)n1c(=O)c(-c2ccco2)nc2ccccc21 (stereo not given),x,23,x,x,45*,x
Cc1ccc2c(c1)-c1[nH]c(=S)ncc1CS2,-12,4,4,19*,7,-3
C[C@H]1CN([C@@H](C)CO)C(=O)CCCn2nncc2CO[C@H]1CN(C)S(=O)(=O)c1ccc(C#N)cc1,x,-1,-12,x,1,x
Cc1onc(-c2ccccc2)c1C(=O)Nc1sc2c(c1C#N)CCC2,2,20,21,-4,13,18
COc1ccc(S(=O)(=O)NCc2cccnc2)cc1NC(=O)c1ccccc1C,-3,24,64*,x,-34,x
Cc1oc(-c2ccc(Cl)cc2)cc1-c1nn2c(-c3ccoc3C)nnc2s1,-7,36*,25,-1,-27,19
Cc1nc(Nc2ccc(Cl)cc2Cl)sc1C(=O)Nc1ccccc1,-1,-1,6,6,-1,-3
OCc1ccccc1-c1nc(NCC2CC2)nc2ccsc12,x,-1,-2,x,-1,x
CC(C(=O)Nc1ccc(Br)cc1)N(C)CC(=O)NCc1ccco1 (stereo not given),-1,-6,0,-3,2,x
CCOc1ccc2[nH]c3c(N4CCc5ccccc5C4)ncnc3c2c1,x,3,0,28*,1,-3
COc1ccc2c(CN3CCN(c4ccccc4OC)CC3)cc(=O)oc2c1,x,74*,4,x,11,x
COc1ccc(S(=O)(=O)NCc2cccnc2)cc1Br,3,-2,-2,-4,129*,0
COc1cc(/C=C2\SC(N)=NC2=O)ccc1OCC(=O)Nc1ccc(C)cc1,-5,8,6,7,5,2
COc1ccc(CCN2C(=O)CSCC2(C)C(=O)Nc2ccc3c(c2)OCCO3)cc1OC (stereo not given),x,-5,x,x,1,x
O=C(Nc1ccc(S(=O)(=O)Nc2ncccn2)cc1)c1ccc(Br)cc1,x,-4,3,x,1,x
O=C(NN=Cc1ccc(Cl)cc1Cl)c1ccccc1,x,-9,8,x,-2,x
CC1Cc2ccccc2N1S(=O)(=O)c1cccs1 (stereo not given),1,57*,x,7,115*,4
O=C(NC1CC1)c1cccc2c1C(=O)c1ccc(N3CCC(N4CCCCC4)CC3)cc1S2(=O)=O,x,43*,x,x,45,x
Cc1nnc(SCC2=C(C(=O)O)N3C(=O)C(NC(=O)COc4ccccc4)C3SC2)s1 (stereo not given),4,5,1,x,-1,x
CC1=C(C(=O)N(C(C)C)C(C)C)CC(CC(=O)NC2CCCC2)C(=O)N1CCC1=CCCCC1 (stereo not given),x,4,5,x,-1,x
CC1Sc2ccc(S(=O)(=O)N3CCC(C(=O)Nc4ccc(Cl)cc4)CC3)cc2NC1=O (stereo not given),-7,9,x,4,41*,14
O=S1(=O)CC(N2CCCC2)CN1Cc1cn(Cc2ccccc2)nn1 (stereo not given),x,-7,x,x,-4,x
CCCCNC(=O)Cc1ccc(C)cc1,-4,-5,-3,6,4,2
Cc1cccc(CNc2ccc(S(=O)(=O)N3CCCCC3)cc2)c1,-8,62*,-3,-1,0,x
SMILES,IDE cell activ,CSN deneddyl inh,Rpn11 inh,IDE cell inh,HNF4A DNA FP,TPT1 inhibitor
O=c1ccc2cc3c([nH]c4ccc(Br)cc43)oc-2c1O,-22,29,46*,10,87,14
O=C(Nc1ccccc1)c1oc2ccccc2c1NC(=O)C1CC1,4,-1,0,-1,61*,1
CCCn1c(N/N=C\C=C\c2ccccc2)nc2c1c(=O)[nH]c(=O)n2C,-2,7,1,16*,-2,-5
Cc1ccc(C2=C/C(=C/c3cccs3)C(=O)O2)cc1,2,49*,x,-1,89,8
CCOC(=O)C1=CCN(S(=O)(=O)c2ccccc2Cl)C1c1cccc(C)c1 (stereo not given),x,-2,-3,x,2,x
Nc1cccc2c1C(=O)N(C(=O)/C=C/c1cccc(F)c1)C2=O,2,23,-3,-5,-8,-14
CCOC(=O)C1C(=O)NC(SCC(=O)Nc2nccs2)=C(C#N)C1c1ccccc1OCC (stereo not given),-19,8,61*,-3,2,5
CC(=C\c1ccccc1)/C=C1/SC(=S)N(CCC(=O)Nc2ccccn2)C1=O,x,x,x,5,x,10
COc1cccc(S(=O)(=O)N(C)C[C@H]2Oc3cc(Br)ccc3S(=O)(=O)N([C@@H](C)CO)C[C@H]2C)c1,x,-5,-2,x,-4,x
CCCCSCc1[nH]c(=O)[nH]c1C(=O)CCCCC(=O)OCC,0,0,1,-1,0,0
O=C1/C(=C/c2ccc(O)cc2)COc2ccccc21,-7,89*,4,0,5,4
O=C(c1cnc(Cc2c[nH]c3ccccc23)c(I)c1)N1CCN(Cc2ccccc2)CC1,x,42*,0,x,1,x
N#Cc1sc2nc(-c3ccccc3)cc(-c3ccco3)c2c1N,-5,40*,14,-2,11,10
O=C(NCc1ccccc1)C(c1cccc2ccccc12)n1c(=O)c(-c2ccco2)nc2ccccc21 (stereo not given),x,21,x,x,26,x
Oc1ccccc1N=Cc1c(O)ccc2ccccc12,-2,85,x,x,106,x
COc1cc(C2Nc3cccc4cccc(c34)N2)cc(OC)c1O,28*,-2,-9,-6,0,-1
COc1ccc(Cl)cc1NC(=O)CN1c2ccccc2CC1C (stereo not given),2,-1,7,2,33*,0
O=S(=O)(/C=C/c1ccccc1)Nc1ccc(N2CCOCC2)cc1,-2,-4,5,4,1,3
CN(C)S(=O)(=O)c1ccc(C(=O)OCC(=O)c2csc(N3CCCCC3)n2)cc1,2,-7,-2,-3,-3,x
CC(=O)C1=C(C)N=c2s/c(=C/c3ccc4c(c3)OCO4)c(=O)n2C1c1ccc(N(C)C)cc1 (stereo not given),4,42*,x,x,78*,x
